Source: ChEMBL document CHEMBL4014347, “Targeting Mycolic Acid Transport by Indole-2-carboxamides for the Treatment of Mycobacterium abscessus Infections” (J Med Chem, 2017)
In brackets after ≈: the same amount, converted by molar mass. Activity calls are given as the source filed them. No cut-off for these calls is given here.

Columns and labels:
[1] = test system: Mycobacteroides abscessus; assay: Inhibition of MmpL3 in Mycobacterium abscessus CIP104536 smooth variant assessed as increase in accumulation of trehalose monomycolate up to 6.2 ug/ml preincubated for 1 hr followed by [14C]acetic acid addition measured after 2 hrs by TLC based autoradiography analysis
In short: (§1)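 Exponential cultures in 7H9 with OADC exposed to increasing drug concentrations for 1 h at 37 °C with agitation, then labelled with 1 μCi/mL [14C]acetate (56 mCi/mmol) for 2 h; apolar lipids (TMM, TDM) run on TLC in chloroform/methanol/water 40:8:1; MAME and arabinogalactan-bound mycolates in petroleum ether/acetone 95:5; autoradiography.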

[2] = test system: Mycobacteroides abscessus; assay: Antibacterial activity against Mycobacterium abscessus CIP_PIPD1 harboring MAB_4508 g925c/A309P mutant after 3 to 5 days by two fold serial dilution method; format: functional
In short: (§2)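 Broth microdilution in cation-adjusted Mueller−Hinton broth per CLSI; inoculum 5 × 10^6 CFU/mL of exponential-phase bacteria; two-fold serial dilutions, solvent-only wells as control; 30 °C for 3−5 days; MIC read visually and confirmed by absorbance at 560 nm; triplicate on three independent occasions.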

[3] = Antibacterial activity against Mycobacterium abscessus subsp. bolletii isolate CIP108541 smooth variant after 3 to 5 days by two fold serial dilution method; format: functional; conditions: Mycobacteroides abscessus; in short: as §2
[4] = Antibacterial activity against CF patient derived Mycobacterium abscessus subsp. bolletii isolate 114 smooth variant after 3 to 5 days by two fold serial dilution method; format: functional; conditions: Mycobacteroides abscessus; in short: as §2
CYP2C8 = molecular target: T1, CYP2C8 (Homo sapiens, UniProt P10632); assay: Inhibition of CYP2C8 in human liver microsomes preincubated for 5 mins followed by NADPH addition at 10 uM measured after 10 mins by LC-MS/MS analysis relative to control; format: ADME
T1 sequence (P10632 whole entry): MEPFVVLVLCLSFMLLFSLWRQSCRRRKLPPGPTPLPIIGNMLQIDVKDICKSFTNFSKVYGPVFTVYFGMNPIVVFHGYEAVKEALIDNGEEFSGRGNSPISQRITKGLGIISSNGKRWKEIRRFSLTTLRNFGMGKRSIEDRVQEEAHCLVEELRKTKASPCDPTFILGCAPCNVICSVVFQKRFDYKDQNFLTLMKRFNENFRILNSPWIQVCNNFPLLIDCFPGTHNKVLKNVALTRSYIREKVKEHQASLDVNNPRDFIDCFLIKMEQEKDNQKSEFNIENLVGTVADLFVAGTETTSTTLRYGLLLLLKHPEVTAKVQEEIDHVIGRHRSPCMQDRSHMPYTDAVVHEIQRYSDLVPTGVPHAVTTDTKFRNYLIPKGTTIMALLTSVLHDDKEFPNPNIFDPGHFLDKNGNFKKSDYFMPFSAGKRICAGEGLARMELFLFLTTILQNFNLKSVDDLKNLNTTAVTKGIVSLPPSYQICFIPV

[5] = test system: Mycobacteroides abscessus; assay: Antibacterial activity against non CF patient derived Mycobacterium abscessus subsp. abscessus isolate CIP104536 rough variant after 3 to 5 days by two fold serial dilution method; format: functional; in short: as §2
[6] = test system: Mycobacteroides abscessus; assay: Antibacterial activity against CF patient derived Mycobacterium abscessus subsp. massiliense isolate 122 smooth variant after 3 to 5 days by two fold serial dilution method; format: functional; in short: as §2
[7] = Antibacterial activity against CF patient derived Mycobacterium abscessus subsp. bolletii isolate 116 smooth variant after 3 to 5 days by two fold serial dilution method; format: functional; conditions: Mycobacteroides abscessus; in short: as §2
[8] = test system: Mycobacteroides abscessus; assay: Inhibition of MmpL3 in Mycobacterium abscessus CIP104536 smooth variant assessed as reduction in arabinogalactan mycolation preincubated for 1 hr followed by [14C]acetic acid addition measured after 2 hrs by TLC based autoradiography analysis; in short: as §1
[9] = test system: Mycobacteroides abscessus; assay: Antibacterial activity against CF patient derived Mycobacterium abscessus subsp. massiliense isolate 111 smooth variant after 3 to 5 days by two fold serial dilution method; format: functional; in short: as §2
[10] = test system: Mycobacteroides abscessus; assay: Antibacterial activity against Mycobacterium abscessus CIP104536 after 3 to 5 days by two fold serial dilution method; format: functional
In short: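 Broth microdilution per CLSI in cation-adjusted Mueller–Hinton broth; exponential-phase inoculum 5 × 10^6 CFU/mL; two-fold serial dilutions from highest concentration, solvent wells as control; 30 °C for 3−5 days; MIC read visually and confirmed by absorbance at 560 nm; triplicate on three independent occasions.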

[11] = test system: Mycobacteroides abscessus; assay: Antibacterial activity against Addison's disease patient derived Mycobacterium abscessus subsp. massiliense isolate CIP108297 smooth variant after 3 to 5 days by two fold serial dilution method; format: functional; in short: as §2
Cytochrome P450 2C9 = Cytochrome P450 2C9 (Homo sapiens, UniProt P11712); assay: Inhibition of CYP2C9 in human liver microsomes preincubated for 5 mins followed by NADPH addition measured after 10 mins by LC-MS/MS analysis; format: ADME
[12] = Antibacterial activity against non CF patient derived Mycobacterium abscessus subsp. bolletii isolate 19 rough variant after 3 to 5 days by two fold serial dilution method; format: functional; conditions: Mycobacteroides abscessus; in short: as §2
[13] = Selectivity index, ratio of IC50 for African green monkey Vero cells to MIC for Mycobacterium abscessus CIP104536; format: toxicity; conditions: read-out: Selectivity Index
CYP3A4 = CYP3A4 (Homo sapiens, UniProt P08684); assay: Inhibition of CYP3A4 in human liver microsomes preincubated for 5 mins followed by NADPH addition at 10 uM measured after 5 mins by LC-MS/MS analysis relative to control; format: ADME
CYP2C9 = CYP2C9 (Homo sapiens, UniProt P11712); assay: Inhibition of CYP2C9 in human liver microsomes preincubated for 5 mins followed by NADPH addition at 10 uM measured after 10 mins by LC-MS/MS analysis relative to control; format: ADME
CYP1A2 = molecular target: T2, CYP1A2 (Homo sapiens, UniProt P05177); assay: Inhibition of CYP1A2 in human liver microsomes preincubated for 5 mins followed by NADPH addition at 10 uM measured after 10 mins by LC-MS/MS analysis relative to control; format: ADME
T2 sequence (P05177 whole entry): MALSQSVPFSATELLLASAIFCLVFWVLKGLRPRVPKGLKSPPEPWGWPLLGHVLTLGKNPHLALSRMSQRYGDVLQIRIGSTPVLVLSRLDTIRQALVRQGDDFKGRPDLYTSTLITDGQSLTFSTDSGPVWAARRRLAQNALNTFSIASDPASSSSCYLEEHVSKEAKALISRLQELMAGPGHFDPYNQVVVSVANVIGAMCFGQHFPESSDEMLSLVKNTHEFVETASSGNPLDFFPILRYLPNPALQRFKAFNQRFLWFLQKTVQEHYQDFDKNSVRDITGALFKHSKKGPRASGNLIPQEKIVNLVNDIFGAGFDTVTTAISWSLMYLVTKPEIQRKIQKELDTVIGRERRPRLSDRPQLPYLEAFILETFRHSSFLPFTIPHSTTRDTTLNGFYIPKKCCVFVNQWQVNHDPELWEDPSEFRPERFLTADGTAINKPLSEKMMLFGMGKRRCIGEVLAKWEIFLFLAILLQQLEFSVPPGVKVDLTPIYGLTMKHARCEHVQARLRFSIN

[14] = test system: Mycobacteroides abscessus; assay: Antibacterial activity against Mycobacterium abscessus CIP104536 smooth variant harboring pMV261 MAB_4508_A309P mutant at 0.5 to 1 ug/ml after 3 days; format: functional
In short: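 M. abscessus overexpressing wild-type or A309P MAB_4508 from pMV261 plated on 7H10 agar with 10% OADC containing drug; plates incubated at 30 °C for 3 days before growth inspection.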

[15] = test system: Mycobacterium tuberculosis; assay: Antibacterial activity against Mycobacterium tuberculosis by AlamarBlue assay; format: functional

Sequence of CYP3A4 (P08684 whole entry): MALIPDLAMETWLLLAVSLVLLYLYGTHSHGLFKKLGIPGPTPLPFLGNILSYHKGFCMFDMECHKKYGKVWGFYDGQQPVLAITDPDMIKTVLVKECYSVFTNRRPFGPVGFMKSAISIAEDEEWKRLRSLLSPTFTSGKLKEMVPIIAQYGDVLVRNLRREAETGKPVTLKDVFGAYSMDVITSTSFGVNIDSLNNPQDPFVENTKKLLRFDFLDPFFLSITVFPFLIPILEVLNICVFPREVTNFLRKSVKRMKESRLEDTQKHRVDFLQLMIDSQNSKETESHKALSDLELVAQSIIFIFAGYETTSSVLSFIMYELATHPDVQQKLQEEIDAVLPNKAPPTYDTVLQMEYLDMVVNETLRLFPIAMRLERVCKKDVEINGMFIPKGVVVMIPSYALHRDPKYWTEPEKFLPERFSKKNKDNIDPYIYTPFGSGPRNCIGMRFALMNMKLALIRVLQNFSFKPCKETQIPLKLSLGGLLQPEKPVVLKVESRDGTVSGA
Sequence of CYP2C9 (P11712 whole entry): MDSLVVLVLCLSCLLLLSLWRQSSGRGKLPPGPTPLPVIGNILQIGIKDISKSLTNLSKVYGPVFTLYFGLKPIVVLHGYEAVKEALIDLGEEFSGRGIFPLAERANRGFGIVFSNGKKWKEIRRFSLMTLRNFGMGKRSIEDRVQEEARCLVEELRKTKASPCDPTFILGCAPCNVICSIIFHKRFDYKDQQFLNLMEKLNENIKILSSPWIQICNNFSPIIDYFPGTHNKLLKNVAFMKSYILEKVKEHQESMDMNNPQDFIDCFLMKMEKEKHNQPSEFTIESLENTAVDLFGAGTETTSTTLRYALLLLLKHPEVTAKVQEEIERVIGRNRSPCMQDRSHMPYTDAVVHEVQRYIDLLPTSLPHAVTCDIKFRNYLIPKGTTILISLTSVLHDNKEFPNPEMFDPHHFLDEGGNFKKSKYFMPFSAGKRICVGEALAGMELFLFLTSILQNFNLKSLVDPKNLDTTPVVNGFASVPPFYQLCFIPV
Sequence of Cytochrome P450 2C9 (P11712 whole entry): as above

In the case of `O=C(NC1CCCCCC1)c1cc2c(Cl)cc(Cl)cc2[nH]1`, the inhibition [1] is reported as “Active”, the MIC [2] is reported as 32 µg/mL (≈ 98.4 µM) and the MIC [3] is reported as 0.125 µg/mL (≈ 0.384 µM). For the same molecule, the MIC [4] was 0.125 µg/mL (≈ 0.384 µM), the inhibition at 10 min, 10 µM (CYP2C8) was 20% and the MIC [5] was 0.125 µg/mL (≈ 0.384 µM). The MIC [6] was 0.125 µg/mL (≈ 0.384 µM), the MIC [7] was 0.25 µg/mL (≈ 0.769 µM) and the inhibition [8] was “Dose-dependent effect”. For the same molecule, the MIC [9] was 0.125 µg/mL (≈ 0.384 µM), the MIC [10] was 0.125 µg/mL (≈ 0.384 µM) and the MIC [11] was 0.125 µg/mL (≈ 0.384 µM). It also gave an IC50 (Cytochrome P450 2C9) of no more than 20 µM, an MIC [12] of 0.125 µg/mL (≈ 0.384 µM) and a selectivity ratio [13] of 64 to 128. It also gave an inhibition at 5 min, 10 µM (CYP3A4) of 1%, an inhibition at 10 min, 10 µM (CYP2C9) of 6% and an inhibition at 10 min, 10 µM (CYP1A2) of 19%. The Activity [14] was “inactive” and the “MIC=<90” value [15] was 0.0039 µg/mL (≈ 0.012 µM).
